# Assay outcomes as filed in PubChem.
# KCNQ1 act = potentiators or activators of KCNQ1 channel, primary screen, cell-based, thallium flux, high-throughput | Potassium voltage-gated channel subfamily KQT member 1 (Homo sapiens), P51787 | CHO-K1 KCNQ1, thallium flux FluxOR fluorescence; active compounds read high | B-score at 10 µM | actives 0.35% (n = 310,000);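 active = fluorescence ratio B-score, a plate-corrected score, at least three library SD, with initial intensity B-score within 5 SD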
#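 Medium – assay buffer, equal DMSO in all wells · Material – CHO-K1 cell line with stable KCNQ1 potassium channel expression · Signal – kinetic FluxOR thallium fluorescence, 10-s 1-Hz baseline, 110-s post-stimulus read · Compound – single concentration per compound, DMSO matched to controls · Schedule – 37 °C overnight plating, 90-min dark dye load, 20-min compound pretreatment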
# KCNK3 block = human KCNK3 channel inhibitors, primary screen, CHO cells, FluxOR thallium flux, B-score. Potassium channel subfamily K member 3 (Homo sapiens), O14649. FluxOR fluorescence; active compounds read low. B-score at 10 µM. actives 0.84% (n = 340,000). AID 602410, 2012;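 active = B-score under library mean minus 4 SD, starting fluorescence ratio at most library mean plus 5 SD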;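 also: more negative B-score means stronger inhibition of thallium flux through KCNK3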
# KCNK9 inh = KCNK9 potassium channel inhibitors, primary screen, HEK293 cells, thallium flux | Potassium channel subfamily K member 9 (Homo sapiens), Q9NPC2 | FluxOR thallium flux fluorescence; active compounds read low | B-score at 10 µM | actives 1.2% (n = 310,000) | AID 488922, 2010;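 active = ratio B-score over 3 SD below the library mean, with starting fluorescence within 5 SD of its mean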;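 also: negative B-score means less thallium flux so channel inhibition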
# KCNQ1 inh = inhibitors of human KCNQ1 channel, primary screen, cell-based, thallium flux, high-throughput; actives 1.3% (n = 310,000); Potassium voltage-gated channel subfamily KQT member 1 (Homo sapiens), P51787; CHO-K1 KCNQ1, FluxOR thallium flux fluorescence; active compounds read high; B-score at 10 µM;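 active = compounds whose thallium flux B-score, printed positive for inhibition, exceeds three library SD while starting fluorescence stays within three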;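 also: channel opened by potassium depolarization with thallium stimulus after 20 min compound exposure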
# Kir21 block = inhibitors of mouse Kir2.1 inward-rectifier potassium channel | HEK293-Kir2.1, FluxOR thallium flux fluorescence; active compounds read low | B-score at 10 µM | actives 0.85% (n = 310,000);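 active = fluorescence ratio B-score at or below minus 3 SD of library scores, with starting-brightness B-score within 2 SD, cut at about -4.2 in these data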;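 also: channel flux triggered by added potassium and thallium sulfate stimulus; B-score of peak minus minimum fluorescence over baseline after thallium stimulus; more negative B-score means stronger Kir2.1 block with less thallium influx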
# hERG rescue = hERG rescue from dofetilide block, primary screen, cell-based, CHO-hERG, FluxOR thallium flux, dofetilide IC70. Voltage-gated inwardly rectifying potassium channel KCNH2 (Homo sapiens), Q12809. dofetilide IC70 present. activation (rescue from dofetilide block), less the hit threshold, % at 10 µM. actives 0.51% (n = 310,000);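 active = activation above the mean of controls blocked by dofetilide plus 5 SD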;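 also: thallium influx through hERG after potassium depolarization seen as dye fluorescence rise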
# KCNQ1 block val = KCNQ1 potassium channel inhibitors, confirmation, cell-based, Tl flux, duplicate. shares compounds with KCNQ1 inh. KCNQ1 cell line, FluxOR thallium flux fluorescence. inhibition, % at 10 µM. actives 93% (n = 1,600). AID 588353, 2011;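 active = primary screen active, with duplicate mean exceeding buffer control mean plus 3 SD of buffer wells, cut at about 28% in these data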;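 also: 0% = buffer control ratio and 100% = XE991 inhibitor control ratio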
# CHO KCNQ1 ctr = thallium flux effects in parental CHO cells, counter-screen for KCNQ1 inhibitor project, cell-based, Tl flux | shares compounds with KCNQ1 inh | fluorescence ratio (Tl flux) at 10 µM | actives 21% (n = 1,600) | parental CHO-K1, FluxOR thallium flux fluorescence ratio; active compounds read low; zero means no signal rise above baseline;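 active = mean of duplicate thallium-flux fluorescence ratios in parental host cells more than 5 SD below the buffer control mean, cut at about 0.38 in these data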;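 also: ratio is peak minus minimum fluorescence divided by baseline fluorescence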
# KCNQ1 ephys val = KCNQ1 channel inhibitors, confirmation, orthogonal assay, cell-based, automated electrophysiology; shares compounds with KCNQ1 inh; KCNQ1-CHO cells, automated patch clamp current; calls only at 10 µM; actives 20% (n = 490); AID 624120, 2012;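 active = KCNQ1 current drop exceeding 3 SD of negative control wells, seen in both duplicate runs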;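 also: steady state current during a 2 s step from -80 to +40 mV; negative values mean current inhibition and positive values mean potentiation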
# KCNQ2 inh = KCNQ2 channel inhibition, selectivity assay for KCNQ1 inhibitor project, cell-based. inhibition, % at 10 µM. shares compounds with KCNQ1 inh. KCNQ2 cells, FluxOR thallium flux fluorescence. actives 71% (n = 1,600). AID 651746, 2012;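 active = mean percent inhibition of the KCNQ2 thallium signal more than 5 SD above the buffer-only control wells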;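 also: KCNQ2 expressed in CHO cells; 0% = buffer control wells and 100% = XE-991 inhibitor control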
# KCNQ1-KCNE1 inh = KCNQ1/KCNE1 channel inhibition, selectivity assay for KCNQ1 inhibitor project, CHO-K1 cells, thallium flux, FluxOR; shares compounds with KCNQ1 inh; FluxOR thallium flux fluorescence; inhibition, % at 10 µM; actives 77% (n = 1,600);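 active = mean percent inhibition of duplicate wells above the buffer-only control mean plus 3 SD of those controls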;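 also: 0% = buffer only wells and 100% = XE-991 inhibitor control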
# The depositor's hits bear a star; i = inactive; nt = not tested or not shown; + = active, no number. A selection: hits, their analogues and other compounds. The true share with any hit is near 3.7%.
SMILES,KCNQ1 act,KCNK3 block,KCNK9 inh,KCNQ1 inh,Kir21 block,hERG rescue,KCNQ1 block val,CHO KCNQ1 ctr,KCNQ2 inh,KCNQ1-KCNE1 inh,others
COc1ccc(C2(O)C(=O)Nc3ccc(C)cc32)cc1OC (centres undefined),i,i,i,i,-3,-1,nt,nt,nt,nt,
CCn1c(SCC(=O)Nc2ccc3c(c2)OCO3)nc2c(c1=O)SC(C)C2 (centres undefined),i,i,i,i,-0.07,-15,nt,nt,nt,nt,
O=C(O)/C=C/C(=O)Nc1ccc(Oc2ncnc3cc(Cl)ccc23)nc1,i,nt,i,i,-0.07,-7,nt,nt,nt,nt,
Cc1ccc(N2C(=O)c3cccc4c([N+](=O)[O-])ccc(c34)C2=O)c2cccnc12,i,i,i,i,0.66,-7,nt,nt,nt,nt,
O=C(Nc1cccc(F)c1)OC(CN1CCCCC1)C(F)(F)F (centres undefined),i,i,i,7*,-0.63,-10,80*,0.48,81%*,106%*,
CN1CCN(NS(=O)(=O)c2cccs2)CC1,i,i,i,i,-0.29,-5,nt,nt,nt,nt,
COc1ccc(CNC(=O)CCNC(=O)c2ccco2)cc1OC,nt,i,nt,nt,nt,nt,nt,nt,nt,nt,
c1ccc(CC2CCN(c3ncnc4sccc34)CC2)cc1,i,i,i,8*,0.02,-32,136*,0.33*,89%*,176%*,
COC(=O)c1c(C(=O)OC)c(-c2cccc(Cl)c2)n2c1CS(=O)C2 (centres undefined),i,i,i,i,0.85,-6,nt,nt,nt,nt,
COc1ccc(C2=NS(=O)(=O)N(C)C(C(=O)Nc3ccc(C)cc3)=C2)cc1,i,i,i,i,0.2,-9,nt,nt,nt,nt,
N#Cc1ccc(OCC(=O)N2CCCC2=O)cc1,nt,i,nt,nt,nt,nt,nt,nt,nt,nt,
CC(=O)Nc1ccc(Nc2nc(-c3ccccc3)nc3ccccc23)cc1,i,i,i,i,-1.1,-11,nt,nt,nt,nt,
COc1ccc(-c2cc(C(=O)N3CCN(c4ccccc4F)CC3)c3ccccc3n2)c(OC)c1,i,i,i,7*,1.4,-19,110*,0.39,i,176%*,KCNQ1 ephys val=i
Cc1cc(NCC2CCCCC2)nc2ccccc12,i,i,i,7*,0.81,-10,68*,0.5,i,66%*,
COc1ccc(OC)c(Nc2ncnc3sccc23)c1,i,i,i,i,-0.57,-4,nt,nt,nt,nt,
CC(C(=O)NCc1ccccc1)N1C(=O)c2ccccc2C1=O (centres undefined),i,i,i,7*,1.4,-6,28*,0.44,i,i,
CN(C)C1=NC[C@H](Cc2ccccc2)N1CC1CCC(C(C)(C)C)CC1 (some centres undefined),i,i,i,7*,-2,-7,98*,0.43,111%*,70%*,
CC(=O)c1c(N2CCOCC2)nc2ccc(Br)cc2c1-c1ccccc1,i,i,i,10*,0.28,-15,100*,0.42,119%*,101%*,KCNQ1 ephys val=i
Cc1ccc(C)c(S(=O)(=O)NCCCc2ccccc2)c1,i,i,i,7*,-0.39,-8,98*,0.49,i,i,KCNQ1 ephys val=i
COc1ccc(CN(C)C(=O)CNC(=O)Cc2cccc3ccccc23)c(OC)c1OC,i,i,i,i,-0.09,-6,nt,nt,nt,nt,
COc1cc(/C=C/c2nc(-c3ccccc3O)n[nH]2)cc(OC)c1OC,i,i,i,6*,1,-34,116*,0.38,113%*,190%*,
NC(=O)CSc1nc(C23CC4CC(CC(C4)C2)C3)nc2ccccc12,i,i,i,6*,-1.4,-17,91*,0.39,i,94%*,KCNQ1 ephys val=i
O=S(=O)(c1cc(Cl)cc(Cl)c1)N1CCCC1c1nc2ccccc2s1 (centres undefined),i,i,i,i,1.1,-6,nt,nt,nt,nt,
Cn1c(=O)c(N)c2c3c(c(Br)ccc31)C(=O)c1ccccc1-2,i,i,i,21*,-11,-34,+,0.029*,i,i,
CCCn1c(CCC(=O)Nc2ccccc2Cc2ccccc2)nc2cc(S(=O)(=O)N3CCOCC3)ccc21,i,i,i,i,-0.44,-11,nt,nt,nt,nt,
SMILES,KCNQ1 act,KCNK3 block,KCNK9 inh,KCNQ1 inh,Kir21 block,hERG rescue,KCNQ1 block val,CHO KCNQ1 ctr,KCNQ2 inh,KCNQ1-KCNE1 inh,others
OC[C@@H]1[C@@H](c2ccc(Cl)cc2)C(c2ccc(F)cc2)=NN1c1ccccc1,nt,i,nt,nt,nt,nt,nt,nt,nt,nt,
O=C(O)CCNc1cc(N2CCN(C(=O)c3ccco3)CC2)c2noc3c2c1C(=O)c1ccccc1-3,i,i,i,i,-0.93,-18,nt,nt,nt,nt,
CC1(C)CC(=O)C2=C(C1)N1C(=C(C#N)C2c2ccc(Cl)cc2)N=C(N)c2ccccc21 (centres undefined),i,i,i,8*,-0.04,-11,74*,0.41,77%*,70%*,
O=C(Nc1ccc(Br)c(C(F)(F)F)c1)c1ccccc1,i,i,-7.7*,6*,-1.5,-14,125*,0.4,137%*,110%*,KCNQ1 ephys val=i
c1ccc(Nc2nc(NCC3CCCO3)c3ccccc3n2)cc1 (centres undefined),i,-10*,i,12*,-15*,-26,128*,0.4,116%*,150%*,KCNQ1 ephys val=+
CC(C)NC(=S)N1CCN(S(=O)(=O)c2cccc(C(F)(F)F)c2)CC1,i,i,i,i,-0.02,-5,nt,nt,nt,nt,
